We go through three compounds from ChEMBL document CHEMBL1133134, “Inhibition of dopamine receptors by endogenous amines: binding to striatal receptors and pharmacological effects on locomotor activity” (Bioorg Med Chem Lett, 2000).

The structures appear in SMILES notation.

What all share (assay type): subcellular, Brain
One assay addresses D(1A) dopamine receptor (Rattus norvegicus, UniProt P18901). The experiment in a line: The compound has been evaluated for its binding affinity towards Dopamine receptor D1 by displacing the radioligand [3H]SCH-23390 (1.5 nM) in rat striatal synaptosomes. The gist of the method:
(§1)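 Rat striatal synaptosomes were incubated with a ³H-labelled radioligand. Nonspecific binding was defined with excess unlabelled ligand and subtracted: SCH23390 for D1, sulpiride for D2 and GBR12909 for the dopamine transporter. Ki was calculated from IC50 as IC50/(1+[L]/KD), where [L] is the radioligand concentration and KD its dissociation constant.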

Assay [1] deals with Sodium-dependent dopamine transporter (Rattus norvegicus, UniProt P23977). Description: The compound has been evaluated for its binding affinity towards Dopamine transporter by displacing the radioligand [3H]GBR-12935 (1.0 nM) in rat striatal synaptosomes. The gist of the method: as §1
Sequence of Sodium-dependent dopamine transporter (P23977 whole entry): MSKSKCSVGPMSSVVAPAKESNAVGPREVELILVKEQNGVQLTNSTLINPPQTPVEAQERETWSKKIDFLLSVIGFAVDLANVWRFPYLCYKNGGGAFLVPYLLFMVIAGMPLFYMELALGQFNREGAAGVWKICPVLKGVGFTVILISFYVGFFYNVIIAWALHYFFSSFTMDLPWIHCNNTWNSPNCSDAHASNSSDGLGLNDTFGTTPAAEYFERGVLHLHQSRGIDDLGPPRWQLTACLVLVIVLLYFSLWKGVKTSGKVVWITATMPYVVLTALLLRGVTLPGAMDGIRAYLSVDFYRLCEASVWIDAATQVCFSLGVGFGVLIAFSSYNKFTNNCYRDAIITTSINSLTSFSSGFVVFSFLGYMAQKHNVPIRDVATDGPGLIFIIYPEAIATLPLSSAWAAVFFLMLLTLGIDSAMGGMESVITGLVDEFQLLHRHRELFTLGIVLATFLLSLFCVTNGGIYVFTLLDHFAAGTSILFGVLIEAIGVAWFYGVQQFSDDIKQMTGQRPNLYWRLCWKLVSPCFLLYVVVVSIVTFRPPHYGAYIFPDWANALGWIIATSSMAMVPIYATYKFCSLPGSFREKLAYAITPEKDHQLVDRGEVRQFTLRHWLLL
Another assay addresses D(2) dopamine receptor (Rattus norvegicus, UniProt P61169). The experiment in a line: The compound has been evaluated for its binding affinity towards Dopamine receptor D2 by displacing the radioligand [3H]YM-09151-2 (0.5 nM) in rat striatal synaptosomes. The gist of the method: as §1

Sequence of D(1A) dopamine receptor (P18901 whole entry): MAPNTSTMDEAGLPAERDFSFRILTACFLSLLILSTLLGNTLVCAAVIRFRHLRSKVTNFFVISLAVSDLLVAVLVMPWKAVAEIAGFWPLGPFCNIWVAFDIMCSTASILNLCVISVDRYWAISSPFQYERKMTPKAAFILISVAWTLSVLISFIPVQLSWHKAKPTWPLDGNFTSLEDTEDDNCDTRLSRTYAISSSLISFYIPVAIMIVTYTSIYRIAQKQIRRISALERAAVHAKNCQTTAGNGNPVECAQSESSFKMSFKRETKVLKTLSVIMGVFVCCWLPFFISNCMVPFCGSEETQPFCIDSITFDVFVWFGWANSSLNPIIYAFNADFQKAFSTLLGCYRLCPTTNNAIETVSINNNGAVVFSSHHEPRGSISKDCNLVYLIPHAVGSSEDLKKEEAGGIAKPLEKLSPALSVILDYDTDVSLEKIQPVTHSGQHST
Sequence of D(2) dopamine receptor (P61169 whole entry): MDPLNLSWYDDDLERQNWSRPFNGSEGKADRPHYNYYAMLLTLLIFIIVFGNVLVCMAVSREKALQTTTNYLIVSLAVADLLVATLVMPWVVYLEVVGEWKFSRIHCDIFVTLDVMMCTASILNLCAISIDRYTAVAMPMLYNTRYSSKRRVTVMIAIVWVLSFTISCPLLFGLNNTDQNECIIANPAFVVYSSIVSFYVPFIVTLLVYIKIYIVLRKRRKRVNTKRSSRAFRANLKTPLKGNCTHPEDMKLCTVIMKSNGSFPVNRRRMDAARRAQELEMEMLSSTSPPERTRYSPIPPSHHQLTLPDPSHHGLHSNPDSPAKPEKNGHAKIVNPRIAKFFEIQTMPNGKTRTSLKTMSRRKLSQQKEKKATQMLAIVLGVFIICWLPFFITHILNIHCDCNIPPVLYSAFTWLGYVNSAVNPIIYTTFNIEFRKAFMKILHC

For orientation: Ki means the dissociation constant of the complex between target and ligand, obtained from inhibition or displacement. Read a high Ki as weaker binding. Consider `c1ccc(CC2NCCc3ccccc32)cc1` (centres undefined), for which the Ki at D(1A) dopamine receptor was 249 µM; in assay [1], 36.6 µM; on D(2) dopamine receptor, 3.57 µM.

Consider `Oc1cc2c(cc1O)C(Cc1ccccc1)NCC2` (centres undefined), for which the Ki at D(1A) dopamine receptor stood at 9.27 µM; in assay [1] it was 57.6 µM; at D(2) dopamine receptor, 0.64 µM.

Take `Oc1ccc(CC2NCCc3ccccc32)cc1O` (centres undefined): the values for the Ki (on D(1A) dopamine receptor; in assay [1]; on D(2) dopamine receptor) were 175 µM, 21.5 µM and 8.79 µM, respectively.
